Assay results reported in ChEMBL document CHEMBL1142540, “Novel piperidinylpyrimidine derivatives as inhibitors of HIV-1 LTR activation” (Bioorg Med Chem, 2008).

Assays:
PBMC = assay: Inhibition of LPS-stimulated TNFalpha production in human PBMC; assay type: functional, cell-based
In short: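 Human PBMC from healthy donors isolated by Ficoll-Paque, seeded at 1×10^5 cells/well in RPMI 1640 with 10% heat-inactivated FBS and L-glutamine. Stimulated with LPS 0.1 ug/ml final, compound added at the same time (DMSO below 0.1%), 20 h; supernatants collected for TNF-α.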

[1] = Inhibition of HIV1 LTR-driven CAT gene expression in PMA-stimulated human JURKAT cells; assay type: cell-based; conditions: Human immunodeficiency virus 1, Jurkat
In short: (§1)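 Jurkat cells electroporated (140 V) with HIV-1 LTR-CAT plasmid p469 using DEAE-dextran and cultured 20 h. Cells then stimulated with PMA 10 ng/ml in presence of compound for 24 h at 37 °C, lysed by freeze-thaw.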

Jurkat [2] = assay: Cytotoxicity against human JURKAT cells; assay type: cell-based
In short: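 Cell number of treated Jurkat cells counted by Coulter counter to assess inhibition of proliferation.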

Jurkat [3] = assay: Inhibition of HIV1 LTR-driven CAT gene expression in PMA-stimulated human JURKAT cells at 5 uM; assay type: cell-based; conditions: Human immunodeficiency virus 1; in short: as §1
[4] = Inhibition of HIV1 LTR-driven CAT gene expression in Tat-stimulated human JURKAT cells; assay type: cell-based; conditions: Human immunodeficiency virus 1, Jurkat
In short: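 Jurkat cells co-electroporated (140 V) with LTR-CAT p469 plus pSV-Tat using DEAE-dextran, cultured 20 h, then treated with compound alone (no PMA) for 24 h at 37 °C.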

[5] = system: Peritoneal macrophage cell; assay: Inhibition of LPS-stimulated TNFalpha production in BALB/c mouse peritoneal macrophages by ELISA; assay type: functional, cell-based
In short: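 Thioglycolate-elicited peritoneal macrophages from 5-week-old female BALB/c mice, adherent cells at 2×10^5/well in MEM with 10% FBS. LPS 10 ug/ml final, added together with compound (DMSO below 0.1%), 20 h. Supernatant TNF-α measured by sandwich ELISA against recombinant mouse TNF-α standard curve, absorbance at 450 nm.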

Compound	IC50 (PBMC) [nM]	IC50 [1] [nM]	Activity (Jurkat [2])	inhibition (Jurkat [3]) [%]	IC50 [4] [nM]	IC50 [5] [nM]
COc1cccc(Cc2cc(C3CCN(C(=O)c4ccc5c(c4)OCO5)CC3)nc(N)n2)c1	2700	300	Non-toxic	–	–	–
COc1ccc(Cc2cc(C3CCN(C(=O)Cc4ccc5c(c4)OCO5)CC3)nc(N)n2)cc1	–	> 5000	Non-toxic	16	–	–
COc1ccc(Cc2cc(C3CCN(C(=O)c4ccc5c(c4)CCO5)CC3)nc(N)n2)cc1	–	> 5000	Non-toxic	-8	–	–
Nc1nc(Cc2ccc(Cl)cc2)cc(C2CCN(C(=O)c3ccc4c(c3)OCO4)CC2)n1	13000	1300	Non-toxic	–	7100	–
COc1ccc(Cc2cc(C3CCN(C(=O)c4ccc5c(c4)OCO5)CC3)on2)cc1	–	> 5000	Non-toxic	35	–	–
COc1ccc(Cc2cc(C3CCN(C(=O)c4ccc([N+](=O)[O-])cc4)CC3)nc(N)n2)cc1	–	> 5000	Non-toxic	23	–	700
COc1ccc(Cc2cc(C3CCN(C(=O)c4ccc5occc5c4)CC3)nc(N)n2)cc1	–	> 5000	Non-toxic	4	–	–
COc1ccc(Cc2cc(C3CCN(C(=O)Cc4ccc(OC)c(OC)c4)CC3)nc(N)n2)cc1	–	> 5000	Non-toxic	7	–	–
COc1ccc(Cc2cc(C3CCN(C(=O)c4ccc5c(c4)OCO5)CC3)nc(Cl)n2)cc1	–	700	Non-toxic	–	–	–
COc1ccc(Cc2cc(C3CCN(C(=O)c4ccccc4)CC3)nc(N)n2)cc1	–	> 5000	Non-toxic	19	–	–
COc1ccc(Cc2cc(C3CCN(C(=O)c4ccc5[nH]ccc5c4)CC3)nc(N)n2)cc1	–	> 5000	Non-toxic	1	–	–
Cc1cc(C2CCN(C(=O)c3ccc4c(c3)OCO4)CC2)nc(N)n1	–	> 5000	Non-toxic	10	–	–
Nc1nc(Cc2ccc3c(c2)OCO3)cc(C2CCN(C(=O)c3ccc4c(c3)OCO4)CC2)n1	3300	700	Non-toxic	–	–	–
COc1ccc(Cc2cc(C3CCN(C(=O)c4ccc5ncoc5c4)CC3)nc(N)n2)cc1	–	> 5000	Non-toxic	-8	–	–
Nc1nc(Cc2ccc(Br)cc2)cc(C2CCN(C(=O)c3ccc4c(c3)OCO4)CC2)n1	–	700	Non-toxic	–	–	–
COc1ccc(-c2cc(C3CCN(C(=O)c4ccc5c(c4)OCO5)CC3)nc(N)n2)cc1	–	1900	Non-toxic	–	–	–
COc1ccc(Cc2cc(C3CCN(C(=O)c4ccc(Cl)cc4)CC3)nc(N)n2)cc1	–	> 5000	Non-toxic	21	–	600
COc1ccc(Cc2cc(C3CCN(C(=O)c4ccc5ocnc5c4)CC3)nc(N)n2)cc1	–	> 5000	Non-toxic	-7	–	–
Nc1nc(Cc2ccc(OCc3ccccc3)cc2)cc(C2CCN(C(=O)c3ccc4c(c3)OCO4)CC2)n1	–	1200	Non-toxic	–	2100	–
COc1ccc(Cc2cc(C3CCN(C(=O)c4ccc5nsnc5c4)CC3)nc(N)n2)cc1	–	> 5000	Non-toxic	4	–	–
Nc1nc(-c2ccc(Cl)cc2)cc(C2CCN(C(=O)c3ccc4c(c3)OCO4)CC2)n1	–	> 5000	Non-toxic	42	–	–
CS(=O)(=O)c1ccc(Cc2cc(C3CCN(C(=O)c4ccc5c(c4)OCO5)CC3)nc(N)n2)cc1	–	> 5000	Non-toxic	37	–	–

Compound	IC50 (PBMC) [nM]	IC50 [1] [nM]	Activity (Jurkat [2])	inhibition (Jurkat [3]) [%]	IC50 [4] [nM]	IC50 [5] [nM]
COc1ccc(Cc2cc(C3CCN(C(=O)c4ccc5c(c4)OCO5)CC3)nc(N)n2)cc1	1900	600	Non-toxic	86	4000	600
Nc1nc(C2CCN(C(=O)c3ccc4c(c3)OCO4)CC2)c2ccccc2n1	–	2600	Non-toxic	–	–	–
COc1ccc(Cc2cc(C3CCN(C(=O)c4ccc5c(c4)OCO5)CC3)nc(N)n2)cc1OC	3200	600	Non-toxic	–	–	–
CCCCCCCC(=O)N1CCC(c2cc(Cc3ccc(OC)cc3)nc(N)n2)CC1	–	> 5000	Non-toxic	19	–	–
COc1ccc(Cc2cc(C3CCN(Cc4ccc5c(c4)OCO5)CC3)nc(N)n2)cc1	–	> 5000	Non-toxic	-2	–	–
COc1ccc(Cc2cc(C3CCN(C(=O)c4ccc5c(c4)OCO5)CC3)no2)cc1	–	> 5000	Non-toxic	36	–	–
Nc1nc(-c2ccccc2)cc(C2CCN(C(=O)c3ccc4c(c3)OCO4)CC2)n1	–	> 5000	Non-toxic	47	–	–
COc1ccc(Cc2cc(C3CCN(C(=O)c4ccc5ccoc5c4)CC3)nc(N)n2)cc1	–	> 5000	Non-toxic	2	–	–
Nc1nc(Cc2ccccc2)cc(C2CCN(C(=O)c3ccc4c(c3)OCO4)CC2)n1	3200	800	Non-toxic	–	–	–
COc1ccc(Cc2cc(C3CCN(C(=O)c4ccc5c(c4)OCCO5)CC3)nc(N)n2)cc1	–	> 5000	Non-toxic	7	–	–
COc1ccc(Cc2cc(C3CCN(C(=O)c4ccc5c(c4)OCO5)CC3)n[nH]2)cc1	–	> 5000	Non-toxic	35	–	–
COc1ccc(-c2c(C)nc(N)nc2C2CCN(C(=O)c3ccc4c(c3)OCO4)CC2)cc1	–	> 5000	Non-toxic	31	–	–
C[S+]([O-])c1ccc(Cc2cc(C3CCN(C(=O)c4ccc5c(c4)OCO5)CC3)nc(N)n2)cc1 (centres undefined)	–	> 5000	Non-toxic	27	–	–
COc1ccc(Cc2cc(C3CCN(C(=O)c4ccc(Cl)c(Cl)c4)CC3)nc(N)n2)cc1	–	> 5000	Non-toxic	17	–	700
Nc1nc(CCc2ccccc2)cc(C2CCN(C(=O)c3ccc4c(c3)OCO4)CC2)n1	–	2100	Non-toxic	–	–	–
COc1ccc(Cc2cc(C3CCN(C(=O)c4ccc(OC)c(OC)c4)CC3)nc(N)n2)cc1	–	> 5000	Non-toxic	14	–	900
Nc1nc(Cc2ccc(O)cc2)cc(C2CCN(C(=O)c3ccc4c(c3)OCO4)CC2)n1	–	> 5000	Non-toxic	36	–	–
COc1ccc(Cc2cc(C3CCN(C(=O)c4cccc5c4OCO5)CC3)nc(N)n2)cc1	–	> 5000	Non-toxic	13	–	–
COc1ccc(Cc2cc(C3CCN(C(C)=O)CC3)nc(N)n2)cc1	–	> 5000	Non-toxic	0	–	–
COc1ccc(Cc2cc(C3CCN(C(=O)c4ccc(OC)cc4)CC3)nc(N)n2)cc1	–	> 5000	Non-toxic	-5	–	500
COc1ccc(Cc2cc(C3CCN(C(=O)c4ccc5c(c4)OCO5)CC3)ncn2)cc1	–	500	Non-toxic	–	–	–
COc1ccc(Cc2cc(C3CCN(C(=O)c4ccc5c(c4)OCO5)CC3)nc(=O)[nH]2)cc1	–	> 5000	Non-toxic	–	–	–
